Laboratory results: ChEMBL document CHEMBL1123193, “The lysine pathway as a target for a new genera of synthetic antibacterial antibiotics?” (1986)
≈ marks a conversion by molar mass, not a printed value.

Legend:
[1] = Minimum inhibitory concentration compared to D-cycloserine, against Moraxella glucidolytica 52.90; type: functional
In short: (§1)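 Agar dilution on Davis and Mingioli solid medium, supplemented with amino acids where needed. MIC taken as the lowest concentration giving complete growth inhibition, expressed in micrograms.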

Escherichia coli [2] = experiment: Percent of inhibition of diaminopimelic acid decarboxylase at 10 mmol of amino acids, 1.05 mmol/L of labeled meso-DAP, and 32 umol/L of PLP
In short: (§2)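 Enzyme was meso-DAP decarboxylase isolated and purified from E. coli ATCC 9637. Inhibition measured as decarboxylation of labeled meso-DAP in the presence of the test amino acid.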

Citrobacter freundii = experiment: Minimum inhibitory concentration compared to D-cycloserine, against Citrobacter freundii 55.13; type: functional; in short: as §1
Escherichia coli [3] = experiment: Minimum inhibitory concentration compared to D-cycloserine, against Escherichia coli DC2; type: functional; in short: as §1
Pseudomonas aeruginosa [4] = experiment: Minimum inhibitory concentration compared to D-cycloserine, against Pseudomonas aeruginosa A22; type: functional; in short: as §1
Escherichia coli [5] = experiment: Minimum inhibitory concentration compared to D-cycloserine, against Escherichia coli UB 1005; type: functional; in short: as §1
Providencia rettgeri = experiment: Minimum inhibitory concentration compared to D-cycloserine, against Proteus rettgeri 53.100; type: functional; in short: as §1
Serratia liquefaciens = experiment: Minimum inhibitory concentration compared to D-cycloserine, against Serratia liquefaciens 52.56; type: functional; in short: as §1
[6] = test system: Providencia alcalifaciens; experiment: Minimum inhibitory concentration compared to D-cycloserine, against providencia alcalifaciens 58.62; type: functional; in short: as §1
Serratia marcescens = experiment: Minimum inhibitory concentration compared to D-cycloserine, against Serratia marcescens A 174; type: functional; in short: as §1
Klebsiella pneumoniae = experiment: Minimum inhibitory concentration compared to D-cycloserine, against Klebsiella pneumoniae 53.153; type: functional; in short: as §1
Pseudomonas aeruginosa [7] = experiment: Minimum inhibitory concentration required for the inhibition of Pseudomonas aeruginosa A22; type: functional; in short: as §1
Escherichia coli [8] = experiment: Percent of inhibition of diaminopimelic acid decarboxylase at 5 mmol of amino acids, 1.05 mmol/L of labeled meso-DAP, and 32 umol/L of PLP; in short: as §2
Enterobacter cloacae [9] = experiment: Minimum inhibitory concentration compared to D-cycloserine, against Enterobacter cloacae 60.22
Escherichia coli [10] = experiment: Percent of inhibition of diaminopimelic acid decarboxylase at 1 mmol of amino acids, 1.05 mmol/L of labeled meso-DAP, and 32 umol/L of PLP; in short: as §2
Escherichia coli [11] = experiment: Minimum inhibitory concentration compared to D-cycloserine, against Escherichia coli ATCC 9637; type: functional; in short: as §1
Escherichia coli [12] = experiment: Minimum inhibitory concentration required for the inhibition of Escherichia coli ATCC 9637; type: functional; in short: as §1
Escherichia coli [13] = experiment: Percent of inhibition of diaminopimelic acid decarboxylase at 10 mmol of amino acid, 1.05 mmol/L of labeled meso-DAP, and 32 umol/L of PLP; in short: as §2
Escherichia coli [14] = experiment: Percent of inhibition of diaminopimelic acid decarboxylase at 5 mmol of amino acid, 1.05 mmol/L of labeled meso-DAP, and 32 umol/L of PLP; in short: as §2
Escherichia coli [15] = experiment: Compound is evaluated for the inhibition of bacterial growth (Escherichia coli ATCC 9637) in the liquid medium at 2 mmol of amino acid; type: functional
In short: (§3)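 Davis and Mingioli liquid medium, 4.8 mL, inoculated with 0.2 mL of an 18-h liquid culture of the test organism, with 0.1 mL of compound solution added. Growth followed by absorbance at 660 nm. Percent inhibition calculated after 6 h at 37 °C.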

Escherichia coli [16] = experiment: Compound is evaluated for the inhibition of bacterial growth (Escherichia coli ATCC 9637) in the liquid medium at 5 mmol of amino acid; type: functional; in short: as §3
Escherichia coli [17] = experiment: Percent of inhibition of diaminopimelic acid decarboxylase at 1 mmol of amino acid, 1.05 mmol/L of labeled meso-DAP, and 32 umol/L of PLP; in short: as §2
Enterobacter cloacae [18] = experiment: Minimum inhibitory concentration compared to D-cycloserine, against Enterobacter cloacae 60.22; remark: listed apart in the source
Escherichia coli [19] = experiment: Compound is evaluated for the inhibition of bacterial growth (Escherichia coli ATCC 9637) in the liquid medium at 1 mmol of amino acid; type: functional; in short: as §3
Escherichia coli [20] = experiment: Compound is evaluated for the growth of Escherichia coli W7 in the liquid medium at 100 ug/mL.; Absence of growth; type: functional, organism-based
Escherichia coli [21] = experiment: Percent of inhibition of diaminopimelic acid decarboxylase at 2 mmol of amino acid, 1.05 mmol/L of labeled meso-DAP, and 32 umol/L of PLP; in short: as §2
Escherichia coli [22] = experiment: Percent of inhibition of diaminopimelic acid decarboxylase at 1 mmol of amino acid; in short: as §2
Escherichia coli [23] = experiment: Percent of inhibition of diaminopimelic acid decarboxylase at 5 mmol of amino acid; in short: as §2
Escherichia coli [24] = experiment: Compound is evaluated for the growth of Escherichia coli W7 in the presence lysine in liquid medium; Growth is observed; type: functional, organism-based
Escherichia coli [25] = experiment: Percent of inhibition of DAP decarboxylase at 10 mmol of amino acids, 1.05 mmol/L of labeled meso-DAP, and 32 umol/L of PLP; in short: as §2
Pseudomonas aeruginosa [26] = experiment: Not Plasmodium species; type: functional
Escherichia coli [27] = experiment: Percent of inhibition of diaminopimelic acid decarboxylase at 2 mmol of amino acids, 1.05 mmol/L of labeled meso-DAP, and 32 umol/L of PLP; in short: as §2
Escherichia coli [28] = experiment: Percent of inhibition of v decarboxylase at 1 mmol of amino acids, 1.05 mmol/L of labeled meso-DAP, and 32 umol/L of PLP; in short: as §2
[29] = Pseudomonas aeruginosa, read-out: MIC
[30] = Escherichia coli, ATCC 9637, read-out: MIC

C=C(C[C@@H](N)C(=O)O)C[C@@H](N)C(=O)O.C=C(C[C@H](N)C(=O)O)C[C@H](N)C(=O)O
MIC [1]: 8 mg/L | inhibition (Escherichia coli [2]): 20% | MIC (Citrobacter freundii): 8 mg/L | MIC (Escherichia coli [3]): 8 mg/L | MIC (Pseudomonas aeruginosa [4]): 32 mg/L | MIC (Escherichia coli [5]): 8 mg/L | MIC (Providencia rettgeri): 64 mg/L | MIC (Serratia liquefaciens): 4 mg/L | MIC [6]: 32 mg/L | MIC (Serratia marcescens): 4 mg/L | MIC (Klebsiella pneumoniae): 16 mg/L | MIC (Pseudomonas aeruginosa [7]; [29]): 4 mg/L | inhibition (Escherichia coli [8]): 10% | MIC (Enterobacter cloacae [9]): 16 mg/L | inhibition (Escherichia coli [10]): 5% | MIC (Escherichia coli [11]): 16 mg/L | MIC (Escherichia coli [12]): 2 mg/L

CC(CC(N)C(=O)O)CC(N)C(=O)O (stereo unspecified)
inhibition (Escherichia coli [13]): 55% | inhibition (Escherichia coli [14]): 43% | Inhibition (Escherichia coli [15]): 0% | Inhibition (Escherichia coli [16]): 0% | inhibition (Escherichia coli [17]): 12%

C=C(CC(N)C(=O)O)CC(N)C(=O)O (stereo in doubt; 4) [listing 1 of 2 here]
MIC [1]: 16 mg/L (≈ 79.1 µM) | MIC (Citrobacter freundii): 16 mg/L (≈ 79.1 µM) | MIC (Escherichia coli [3]): 32 mg/L (≈ 158 µM) | MIC (Pseudomonas aeruginosa [4]): 16 mg/L (≈ 79.1 µM) | MIC (Escherichia coli [5]): 2 mg/L (≈ 9.89 µM) | MIC (Providencia rettgeri): 128 mg/L (≈ 633 µM) | MIC (Serratia liquefaciens): 2 mg/L (≈ 9.89 µM) | MIC [6]: 128 mg/L (≈ 633 µM) | MIC (Serratia marcescens): 2 mg/L (≈ 9.89 µM) | MIC (Klebsiella pneumoniae): 32 mg/L (≈ 158 µM) | MIC (Pseudomonas aeruginosa [7]): 4 mg/L (≈ 19.8 µM) | Inhibition (Escherichia coli [15]): 90% | Inhibition (Escherichia coli [16]): 95% | MIC (Enterobacter cloacae [18]): 16 mg/L (≈ 79.1 µM) | MIC (Escherichia coli [11]): 32 mg/L (≈ 158 µM) | Inhibition (Escherichia coli [19]): 90% | MIC (Escherichia coli [12]): 2 mg/L (≈ 9.89 µM)

N[C@H](CCC[C@H](N)C(=O)O)C(=O)O
Bacterial growth (Escherichia coli [20]): Absence of growth

CC(N)(/C=C/CC(N)C(=O)O)C(=O)O (stereo unspecified)
inhibition (Escherichia coli [21]): 0% | Inhibition (Escherichia coli [15]): 0% | Inhibition (Escherichia coli [16]): 0% | inhibition (Escherichia coli [17]): 0%

NC(/C=C(\Cl)CC(N)C(=O)O)C(=O)O (stereo unspecified)
inhibition (Escherichia coli [22]): 18% | inhibition (Escherichia coli [23]): 53% | Inhibition (Escherichia coli [16]): 50% | MIC (Escherichia coli [12]): > 128 mg/L

C=C(CC(N)C(=O)O)CC(N)C(=O)O (stereo in doubt; 4) [listing 2 of 2 here]
inhibition (Escherichia coli [2]): 30% | Bacterial growth (Escherichia coli [24]): Growth | inhibition (Escherichia coli [8]): 15% | inhibition (Escherichia coli [10]): 5%

C=C(C[C@@H](N)C(=O)O)C[C@H](N)C(=O)O
MIC [1]: 16 mg/L (≈ 79.1 µM) | MIC (Citrobacter freundii): 32 mg/L (≈ 158 µM) | MIC (Escherichia coli [3]): 4 mg/L (≈ 19.8 µM) | MIC (Pseudomonas aeruginosa [4]): 16 mg/L (≈ 79.1 µM) | MIC (Escherichia coli [5]): 2 mg/L (≈ 9.89 µM) | inhibition (Escherichia coli [25]): 30% | MIC (Providencia rettgeri): 64 mg/L (≈ 317 µM) | MIC (Serratia liquefaciens): 2 mg/L (≈ 9.89 µM) | MIC [6]: 128 mg/L (≈ 633 µM) | MIC (Serratia marcescens): 4 mg/L (≈ 19.8 µM) | MIC (Klebsiella pneumoniae): 16 mg/L (≈ 79.1 µM) | MIC (Pseudomonas aeruginosa [7]; [29]): 4 mg/L (≈ 19.8 µM) | inhibition (Escherichia coli [8]): 22% | MIC (Enterobacter cloacae [9]): 16 mg/L (≈ 79.1 µM) | inhibition (Escherichia coli [10]): 8% | MIC (Escherichia coli [11]): 32 mg/L (≈ 158 µM) | MIC (Escherichia coli [12]): 2 mg/L (≈ 9.89 µM)

N[C@@H]1CONC1=O [CYCLOSERINE]
MIC [1]: 128 mg/L (≈ 1250 µM) | MIC (Citrobacter freundii): 2 mg/L (≈ 19.6 µM) | MIC (Escherichia coli [3]): 128 mg/L (≈ 1250 µM) | MIC (Pseudomonas aeruginosa [4]): 64 mg/L (≈ 627 µM) | MIC (Escherichia coli [5]): 32 mg/L (≈ 313 µM) | MIC (Providencia rettgeri): 128 mg/L (≈ 1250 µM) | MIC (Serratia liquefaciens): 8 mg/L (≈ 78.4 µM) | MIC [6]: 8 mg/L (≈ 78.4 µM) | MIC (Pseudomonas aeruginosa [26]): 128 mg/L (≈ 1250 µM) | MIC (Serratia marcescens): 128 mg/L (≈ 1250 µM) | MIC (Klebsiella pneumoniae): 8 mg/L (≈ 78.4 µM) | MIC (Enterobacter cloacae [9]): 2 mg/L (≈ 19.6 µM) | MIC (Escherichia coli [11]): 0.5 mg/L (≈ 4.9 µM) | MIC (Escherichia coli [12]; [30]): 0.25 mg/L (≈ 2.45 µM)

NCCCC[C@H](N)C(=O)O
Bacterial growth (Escherichia coli [20]): Absence of growth

C/C(=C/C(N)C(=O)O)CC(N)C(=O)O (stereo unspecified)
inhibition (Escherichia coli [2]): 73% | inhibition (Escherichia coli [27]): 33% | Inhibition (Escherichia coli [15]): 0% | Inhibition (Escherichia coli [16]): 55% | inhibition (Escherichia coli [8]): 54% | inhibition (Escherichia coli [10]): 17% | Inhibition (Escherichia coli [19]): 0%

C=C(CC(N)C(=O)O)CC(N)C(=O)O (stereo in doubt; (+)-4)
MIC (Pseudomonas aeruginosa [7]): 6 mg/L (≈ 29.7 µM) | MIC (Escherichia coli [12]): 6 mg/L (≈ 29.7 µM)

C[C@@H]1O[C@@H]1P(=O)(O)O [FOSFOMYCIN]
MIC (Pseudomonas aeruginosa [26]): 32 mg/L (≈ 232 µM) | MIC (Escherichia coli [12]; [30]): 16 mg/L (≈ 116 µM)

CC1(C)S[C@@H]2[C@H](NC(=O)[C@H](N)c3ccccc3)C(=O)N2[C@H]1C(=O)O [AMPICILLIN]
MIC (Pseudomonas aeruginosa [26]): 512 mg/L (≈ 1470 µM) | MIC (Escherichia coli [12]; [30]): 5 mg/L (≈ 14.3 µM)

C=C(CC(N)C(=O)O)CC(N)C(=O)O (single isomer, unassigned; (-))
MIC (Pseudomonas aeruginosa [7]; [29]): 4 mg/L (≈ 19.8 µM) | MIC (Escherichia coli [12]; Escherichia coli, ATCC 9637): 4 mg/L (≈ 19.8 µM)

NC(/C=C/CC(N)C(=O)O)C(=O)O (stereo unspecified)
inhibition (Escherichia coli [21]): 77% | Inhibition (Escherichia coli [15]): 0% | Inhibition (Escherichia coli [16]): 0% | Inhibition (Escherichia coli [19]): 0% | inhibition (Escherichia coli [17]): 65%

C/C(=C\C(N)C(=O)O)CC(N)C(=O)O (stereo unspecified)
inhibition (Escherichia coli [27]): 20% | Inhibition (Escherichia coli [15]): 21% | Inhibition (Escherichia coli [16]): 50% | inhibition (Escherichia coli [8]): 50% | Inhibition (Escherichia coli [19]): 0%

CC(N)(CCCC(N)C(=O)O)C(=O)O (stereo unspecified)
inhibition (Escherichia coli [28]): 8% | inhibition (Escherichia coli [27]): 18% | Inhibition (Escherichia coli [15]): 74% | Inhibition (Escherichia coli [16]): 90% | inhibition (Escherichia coli [8]): 35% | Inhibition (Escherichia coli [19]): 38% | MIC (Escherichia coli [12]): 512 mg/L (≈ 2510 µM)
